Compound activity from PubChem BioAssay.
IMP-1 inhibitor: inhibitors of Pseudomonas aeruginosa IMP-1 metallo-beta-lactamase. purified IMP-1, nitrocefin hydrolysis, epi-absorbance fluorescence. inhibition, % at 5.6 µM. 290,000 compounds, 0.45% hits. AID 1556;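 active = inhibition above the mean plus 3 SD of all compounds in the same screening run, cut at about 4.5% in these data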;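 also: 0% = IMP-1 with DMSO and 100% = DMSO wells lacking enzyme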
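assay system = purified recombinant IMP-1 metallo-beta-lactamase enzyme | schedule = 15 min preincubation plus 25 min reaction at 25 °C | signal = Epi-absorbance fluorescence, 480 nm excitation, 530 nm emission | read-out basis = percent inhibition from optical density relative to buffer-blank wells | controls = IMP-1 with DMSO as 0%, enzyme-free DMSO as 100%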
Calb FLC: C. albicans growth modulation with fluconazole | C. albicans CaCi-2 + fluconazole, Alamar Blue growth, 48 h | growth inhibition, % (no concentration beside the values) | 300,000 compounds, 0.57% hits;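 active = growth inhibition above about 58% in most replicates, limit read from the data, passing the limit was not always enough; inconclusive = exactly half the replicates above a set limit; inactive = most replicates below a set limit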;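 also: all wells also contain fluconazole at 8 µg/ml as a sub-toxic cotreatment; 0% = median of DMSO wells and 100% = median of geldanamycin control wells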
PHOSPHO1 inh: blocks human PHOSPHO1 phosphatase activity; 290,000 compounds, 1.1% hits; AID 1565; inhibition, % at 13.3 µM; recombinant PHOSPHO1, absorbance phosphatase assay; Q8TCT1; in the data active = inhibition above about 60%
ARFGAP1 inh: rat ARFGAP1 inhibition. Q62848. Arfgap1-stimulated ARF1 GTP hydrolysis, GDP FP detection. inhibition, % at 16.5 µM. 360,000 compounds, 0.26% hits. AID 651572;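 active = inhibition above a per-plate limit, mean inhibition of low control wells plus 3 SD, cut at about 25% in these data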;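 also: 0% = DMSO wells with enzyme and 100% = wells lacking Arfgap1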
Target sequence (Q62848 1-136 limits assumed): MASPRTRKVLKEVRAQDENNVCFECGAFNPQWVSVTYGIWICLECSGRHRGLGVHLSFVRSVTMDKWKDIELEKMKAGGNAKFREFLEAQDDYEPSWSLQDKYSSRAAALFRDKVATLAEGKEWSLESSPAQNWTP
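material = rat Arfgap1 catalytic domain, aa 1-136 | also added = human ARF1(Δ1-17)-GTP substrate | compound dosing = one concentration, 16.5 µM, DMSO 1.26% | times = GTP hydrolysis reaction 2 h at 25 °C | measured by = FP, GDP Alexa 633 tracer displaced from anti-GDP antibody, 620/688 nm | evaluation = percent inhibition of Arfgap1-stimulated GTP hydrolysis | replication = single well per compound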
ASAP1 GAP inh: blocks human ASAP1-stimulated Arf1 GTP hydrolysis. inhibition, % at 16.5 µM. GDP FP detection. AID 624377. 360,000 compounds, 0.19% hits; in the data active = inhibition above about 25%;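 also: 0% = vehicle with enzyme and substrate and 100% = no enzyme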
Target sequence (Q9ULH1 325-724 limits assumed): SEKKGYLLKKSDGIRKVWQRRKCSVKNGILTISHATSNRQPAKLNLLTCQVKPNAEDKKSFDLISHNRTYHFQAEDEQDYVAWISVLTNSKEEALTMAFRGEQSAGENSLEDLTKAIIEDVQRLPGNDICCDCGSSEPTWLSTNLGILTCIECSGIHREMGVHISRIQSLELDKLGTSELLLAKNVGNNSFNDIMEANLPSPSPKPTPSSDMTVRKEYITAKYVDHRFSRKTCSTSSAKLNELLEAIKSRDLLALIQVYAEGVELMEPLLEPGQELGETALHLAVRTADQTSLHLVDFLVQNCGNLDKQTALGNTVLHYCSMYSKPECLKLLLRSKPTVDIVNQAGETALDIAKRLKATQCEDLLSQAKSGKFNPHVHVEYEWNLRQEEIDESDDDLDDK
VIM-2 inhibitor: inhibitors of Pseudomonas aeruginosa VIM-2 metallo-beta-lactamase. inhibition, % at 5.6 µM. 290,000 compounds, 0.89% hits. purified VIM-2, nitrocefin hydrolysis, epi-absorbance fluorescence;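 active = inhibition above the mean of all tested compounds plus 3 SD, cutoff set per screening run, cut at about 7.5% in these data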;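 also: red hydrolysis product quenches plate fluorescence so inhibitors raise well fluorescence; 0% = enzyme with DMSO and 100% = DMSO without enzyme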
An asterisk follows results filed as active; ? = inconclusive; . = not tested or not shown. Rows were chosen to be rich in hits. Some 2.6% of all compounds tested hit in one or more screens of this group.

SMILES	IMP-1 inhibitor	Calb FLC	PHOSPHO1 inh	ARFGAP1 inh	ASAP1 GAP inh	VIM-2 inhibitor
COCCn1c(SCC(=O)c2ccc3c(c2)OCCO3)nnc1C(C)C	-3	-5	-4	-4	2	-1
COC(=O)c1ccc2c(=O)n(Cc3ccc4c(c3)OCO4)c(=S)[nH]c2c1	-4	-1	20	8	-8	-5
CCOc1ccc(-c2n[nH]c(=S)n2Cc2ccccc2)cc1	-4	-1	-92	-1	2	4
COc1cccc(CC2(CO)CCN(Cc3ccc4cccc(F)c4n3)CC2)c1	-3	-13	31	0	9	-4
NS(=O)(=O)c1ccc(NC(=O)CN2CCN(Cc3ccccc3)CC2)cc1	-1	-2	25	-6	0	-2
O=C(Nc1ncc([N+](=O)[O-])s1)c1cccs1	-2	108*	15	2	5	-1
CC(C)c1ccc(CN2CCC2(C)C(=O)Nc2cccc(Oc3ccccc3)c2)cc1 (stereo unspecified)	.	.	.	-11	-4	.
c1ccc(C2=Nn3c(nnc3-c3ccco3)SC2)cc1	0	38	-35	12	5	8.3*
COCCNC(=O)/C(C#N)=C/c1cc(C(C)C)c(OC)cc1C	1	4	61*	20	4	0
O=C(Nc1ccccc1N1CCN(C(=O)c2ccccc2)CC1)c1ccc(Cl)cc1	-3	16	48	8	6	0
O=C(Nc1ccccc1N1CCN(C(=O)c2ccccc2)CC1)c1ccc(Br)o1	5.9*	-1	-16	8	-10	-3
CC1(C)OC(C)(C)C(=N/O)/C1=N\N	.	.	.	18	7	.
O=C(O)c1cc(S(=O)(=O)Nc2ccc3oc(=O)sc3c2)ccc1O	0	11	63*	-7	-4	-2
CCn1c(N2CCN(Cc3ccc([N+](=O)[O-])cc3)CC2)nc2ccccc21	23*	44	8	8	4	-1
Cc1ccc2c(=O)n3c(nc2c1)C(Cc1ccccc1)NC(=O)c1cc2ccccc2cc1-3 (stereo unspecified)	.	.	.	7	-9	.
CC(=O)c1cnc(Nc2cccc(Cl)c2Cl)s1	-4	79*	41	-6	4	-3
CCOc1ccc2[nH]c(C)c(CN3CCN(CC)CC3)c(=O)c2c1	5.2*	10	18	-1	10	-2
C[C@H]1CN([C@@H](C)CO)C(=O)CCCn2nncc2CO[C@@H]1CN(C)Cc1ccncc1	.	.	.	5	-1	.
CCCC[C@@H](CN[C@H](C)CNC)NCC1CCC(C(C)(C)C)CC1 (stereo partly specified)	4	-19	36	8	1	-3
CN1c2ccccc2N(C)C1(C)c1ccccc1	-5	122*	11	6	-4	-3
CN(Cc1ccccc1)C(=O)C(=O)c1ccccc1	.	.	.	-3	0	.
OC[C@@H](O)C(O)[C@@H](O)CO (stereo partly specified)	.	.	.	-6	-4	.
Cc1ccc(-c2n[nH]c(=S)n2/N=C/c2cccn2C)cc1	-2	20	27	0	-4	-1
COc1ccc(NC(=O)c2cccc(OS(=O)(=O)N(C)C)c2)cc1	0	42	29	16	1	-1
COc1ccc(-c2nnc(SCC(=O)N3CCN(c4ccccc4)CC3)o2)cc1OC	0	16	11	4	-9	0
SMILES	IMP-1 inhibitor	Calb FLC	PHOSPHO1 inh	ARFGAP1 inh	ASAP1 GAP inh	VIM-2 inhibitor
Cc1cccc(-c2nnc(SCc3nc4ccccc4[nH]3)n2Cc2ccco2)c1	-2	4	83*	-11	-4	-2
O=C1NC(=O)/C(=C/c2ccccc2Oc2ccc(Cl)cc2)S1	-3	79*	4	-22	-18	0
COc1ccc(C(C)=NOC(=O)c2c(-c3ccccc3Cl)noc2C)cc1CN1CCOCC1	.	.	.	6	4	.
O=C(c1cc(-c2cccc(Cl)c2)nc2ccccc12)N1CCCC1	-5	1	62*	3	1	-3
COc1cc(N2C[C@@]3(O)CC[C@@H](O)[C@@H](OC)[C@@H]3[C@@](C)(O)[C@@H]2CC=C(C)C)cc(OC)c1OC	.	.	.	10	-8	.
CCCCCCCCn1c2c(c(=N)c3ccccc31)CCC2	-4	?	3	0	-17	-1
Cc1ccc(O)c(NC(=O)c2cc3nc4c(c(C(F)(F)F)n3n2)CCc2ccccc2-4)c1	-2	-2	23	-4	6	-1
Oc1ccc(Cl)cc1CNc1nccs1	8.4*	-11	14	4	7	2
CC(=O)c1cccc(Nc2cc(C)nc3ccc(C)cc23)c1	-5	-4	-17	-6	-4	9.8*
CCNC(=O)C1(C)CCN(C(=O)c2ccc(C(F)(F)F)cc2)C1 (stereo unspecified)	.	.	.	6	-2	.
O=C(NC(=S)Nc1ccc(CN2CCOCC2)cc1)c1ccc(-c2ccc(Br)cc2)o1	-2	23	13	.	.	-2
CN(C)c1ccnc2sc(C(N)=O)c(N)c12	-3	17	61*	7	11	1
FC(F)(F)c1ccccc1NC(=S)NN=C1CCCCCC1	-2	95*	-8	2	-5	5
CCc1nc(NCc2cccnc2)c2oc3ccccc3c2n1	-3	0	-2	0	9	11*
O=C(NNC(=O)c1cc(Cl)ccc1O)c1ccc(NS(=O)(=O)c2cccs2)cc1	.	84*	.	0	-2	.
C=CCOC(=O)C1=C(C)NC(SCC(N)=O)=C(C#N)C1c1cccs1 (stereo unspecified)	-3	7	16	-11	5	-2
C/C=C/Cn1c(SC)nc2c1c(=O)[nH]c(=O)n2C	-3	10	71*	0	-8	1
O=C(NCCOc1ccc(F)cc1)C1CCC(=O)N(Cc2ccc(Cl)cc2)C1 (stereo unspecified)	.	.	.	18	-13	.
O=C(Nc1ccc2c(c1)OCCO2)C(c1ccccc1)n1c(=O)c(-c2cc3ccccc3[nH]2)nc2ccccc21 (stereo unspecified)	.	.	.	7	-1	.
CN1CCN(CC(=O)N2CCn3c4c(c5cc(C6CCCCC6)ccc53)CCCC42)CC1 (stereo unspecified)	-1	111*	-25	.	.	-1
COc1ccc2[nH]cc(C(=O)CNc3nc(C)cs3)c2c1	-2	1	89*	-5	9	-1
C=CCNc1nnc(SC2CC(=O)N(c3ccc(OC)cc3)C2=O)s1 (stereo unspecified)	-2	-1	93*	9	4	-3
Cn1cccc1/C=N/n1c(-c2ccc(Cl)cc2Cl)n[nH]c1=S	-1	-6	77*	3	2	-1
Cc1ccc(NC(=O)NNC(=O)c2cc3ccccc3cc2O)cc1C	-2	81*	19	6	8	-2
COC(=O)[C@]12C[C@H](CC(=O)NCC34CC5CC(CC(C5)C3)C4)C(=O)N(Cc3ccc4c(c3)OCO4)C1=C[C@H](COCc1ccccc1)O[C@@H]2C	.	.	.	-3	-2	.
Clc1ccc2c(c1)C(c1cccs1)=NNC(c1cccnc1)=N2	-2	90*	34	9	-12	-8
